The values that follow come from ChEMBL document CHEMBL3243979, “Syntheses of N-substituted 2(3,4)-pyridylcarboxylic acid hydrazides with analgesic and antiinflammatory activity” (1979).

Format in all cases: functional
The subject of experiment [1] is Rattus norvegicus. In words: Antiinflammatory activity in Sprague-Dawley rat assessed as inhibition of carrageenan-induced paw edema at 128 mg/kg, sc administered post-challenge measured at 3 hrs post compound treatment relative to vehicle-treated control. As to conditions: route subcutaneous.
In experiment [2] the test system is Mus musculus. In words: Analgesic activity in Swiss albino mouse assessed as inhibition of phenyl-p-benzoquinone-induced writhing at 128 mg/kg, sc administered 30 mins prior challenge relative to vehicle-treated control. As to conditions: route subcutaneous. Summed up: (§1)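 Male Swiss albino mice, 18–22 g, five per group. Compound suspended in physiological saline with Tween 80 and given sc. At 30 min, 0.03% phenyl-p-benzoquinone given ip at 0.1 mL/10 g body weight. Total writhes per animal counted against a vehicle-treated control group. % change = (treated writhes/control writhes) × 100 − 100.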

The subject of experiment [3] is Rattus norvegicus. In words: Antiinflammatory activity in Sprague-Dawley rat assessed as inhibition of carrageenan-induced paw edema at 128 mg/kg, sc administered post-challenge measured at 5 hrs post compound treatment relative to vehicle-treated control. Conditions: route subcutaneous.
The test system of experiment [4] is Rattus norvegicus. In words: Antiinflammatory activity in Sprague-Dawley rat assessed as inhibition of carrageenan-induced paw edema at 100 mg/kg, […] measured at 3 hrs post compound treatment relative to vehicle-treated control. Conditions: sc, route subcutaneous.
Experiment [5] deals with Mus musculus. In words: Analgesic activity in Swiss albino mouse assessed as inhibition of phenyl-p-benzoquinone-induced writhing at 120 mg/kg, sc administered 30 mins prior challenge relative to vehicle-treated control. As to conditions: route subcutaneous. Summed up:
as §1

The test system of experiment [6] is Rattus norvegicus. In words: Antiinflammatory activity in Sprague-Dawley rat assessed as inhibition of carrageenan-induced paw edema at 100 mg/kg, sc administered post-challenge measured at 5 hrs post compound treatment relative to vehicle-treated control. As to conditions: route subcutaneous.
For experiment [7], the system named is Mus musculus. In words: Analgesic activity in Swiss albino mouse assessed as inhibition of phenyl-p-benzoquinone-induced writhing at 56 mg/kg, sc administered 30 mins prior challenge relative to vehicle-treated control. Conditions: route subcutaneous. Summed up: as §1
The subject of experiment [8] is Rattus norvegicus. The experiment can be described thus: Antiinflammatory activity in Sprague-Dawley rat assessed as inhibition of carrageenan-induced paw edema at 64 mg/kg, […] measured at 3 hrs post compound treatment relative to vehicle-treated control. As to conditions: sc, route subcutaneous.
In experiment [9] the test system is Rattus norvegicus. In words: Antiinflammatory activity in Sprague-Dawley rat assessed as inhibition of carrageenan-induced paw edema at 64 mg/kg, sc administered post-challenge measured at 5 hrs post compound treatment relative to vehicle-treated control. As to conditions: route subcutaneous.
Experiment [10] has as its system Mus musculus. The experiment can be described thus: Analgesic activity in Swiss albino mouse assessed as inhibition of phenyl-p-benzoquinone-induced writhing at 11.8 mg/kg, sc administered 30 mins prior challenge relative to vehicle-treated control. As to conditions: route subcutaneous. Summed up:
as §1

In experiment [11] the test system is Rattus norvegicus. The experiment can be described thus: Antiinflammatory activity in Sprague-Dawley rat assessed as inhibition of carrageenan-induced paw edema at 120 mg/kg, […] measured at 3 hrs post compound treatment relative to vehicle-treated control. Conditions: sc, route subcutaneous.
Experiment [12] deals with Rattus norvegicus. The experiment can be described thus: Antiinflammatory activity in Sprague-Dawley rat assessed as inhibition of carrageenan-induced paw edema at 120 mg/kg, sc administered post-challenge measured at 5 hrs post compound treatment relative to vehicle-treated control. As to conditions: route subcutaneous.
Experiment [13] concerns Rattus norvegicus. The experiment can be described thus: Antiinflammatory activity in Sprague-Dawley rat assessed as inhibition of carrageenan-induced paw edema at 12 mg/kg, sc administered post-challenge measured at 5 hrs post compound treatment relative to vehicle-treated control. As to conditions: route subcutaneous.
Experiment [14] deals with Rattus norvegicus. The experiment can be described thus: Antiinflammatory activity in Sprague-Dawley rat assessed as inhibition of carrageenan-induced paw edema at 12 mg/kg, sc administered post-challenge measured at 3 hrs post compound treatment relative to vehicle-treated control. As to conditions: route subcutaneous.
The test system of experiment [15] is Mus musculus. In words: Analgesic activity in Swiss albino mouse assessed as inhibition of phenyl-p-benzoquinone-induced writhing at 50 mg/kg, sc administered 30 mins prior challenge relative to vehicle-treated control. Conditions: route subcutaneous. Summed up:
as §1

In the case of `CC(=O)N(NC(=O)c1ccncc1)C(C)=O`, the inhibition in vivo at 128 mg/kg with Rattus norvegicus [1] is 50%; with Mus musculus [2], 32%; with Rattus norvegicus [3], 17%.
As to `O=C(NNc1ccccn1)c1ccncc1`, the inhibition in vivo at 100 mg/kg was determined as 83% with Rattus norvegicus [4] and 100% in the experiment on Rattus norvegicus [6]. Also, the inhibition in vivo at 120 mg/kg in the experiment with Mus musculus [5] is 0%.
Regarding `O=C(NN1CCc2ccccc2C1)c1ccncc1`, the inhibition in vivo at 128 mg/kg amounted to 17% in the experiment with Rattus norvegicus [1], 79% in the experiment on Mus musculus [2] and 17% in the experiment with Rattus norvegicus [3].
On to `CCC(=O)O[C@](Cc1ccccc1)(c1ccccc1)[C@H](C)CN(C)C` [PROPOXYPHENE], for which the inhibition in vivo at 56 mg/kg in the experiment on Mus musculus [7] was found to be 50%.
In the case of `CN(C)NC(=O)c1cccnc1`, the inhibition in vivo at 64 mg/kg in the experiment on Rattus norvegicus [8] and in the experiment with Rattus norvegicus [9] was 0% throughout. In the experiment on Mus musculus [2], the inhibition in vivo at 128 mg/kg was 45%.
With `O=C(NNC(=O)c1ccncc1)c1ccccc1`, the inhibition in vivo at 128 mg/kg in the experiment with Rattus norvegicus [1] was determined as 17%; in the experiment on Mus musculus [2], 38.3%; with Rattus norvegicus [3] it was 0%.
The matching figures for `O=C(NN1CCOCC1)c1cccnc1`: 50%, 6.7% and 17%.
For `O=C(NN(C(=O)c1ccncc1)c1ccccc1)c1ccncc1`, the inhibition in vivo at 100 mg/kg in the experiment with Rattus norvegicus [4] and with Rattus norvegicus [6] was 34% each time. In addition, the inhibition in vivo at 120 mg/kg in the experiment on Mus musculus [5] turned out to be 84%.
Consider `O=C(NNc1ccccn1)c1ccccn1`, for which the inhibition in vivo at 11.8 mg/kg in the experiment with Mus musculus [10] was 50%. The inhibition in vivo at 120 mg/kg with Rattus norvegicus [11] and with Rattus norvegicus [12] was 100% each time.
For the compound `COc1ccc2c(c1)c(CC(=O)O)c(C)n2C(=O)c1ccc(Cl)cc1` [INDOMETHACIN], the figures for the inhibition in vivo at 12 mg/kg in the experiment with Rattus norvegicus [13] and in the experiment on Rattus norvegicus [14] were 83% and 17%, respectively.
As to `CC(=O)Oc1ccccc1C(=O)O` [ASPIRIN], in the experiment with Mus musculus [15], the inhibition in vivo at 50 mg/kg was found to be 50%.
